Laboratory results from ChEMBL document CHEMBL2062375, “Discovery of an orally efficacious inhibitor of anaplastic lymphoma kinase” (J Med Chem, 2012).
Activity calls are given as the source filed them. The rule behind the calls is not given here.

How the values were obtained:
[1] = target: T1, ALK tyrosine kinase receptor (Homo sapiens, UniProt Q9UM73); assay: Inhibition of human ALK cytoplasmic domain expressed in baculovirus using GST-PLCgamma as substrate preincubated for 15 mins before substrate addition measured after 1 hr by time resolved fluorescence assay
T1 sequence (Q9UM73 whole entry, the tested form may be a part): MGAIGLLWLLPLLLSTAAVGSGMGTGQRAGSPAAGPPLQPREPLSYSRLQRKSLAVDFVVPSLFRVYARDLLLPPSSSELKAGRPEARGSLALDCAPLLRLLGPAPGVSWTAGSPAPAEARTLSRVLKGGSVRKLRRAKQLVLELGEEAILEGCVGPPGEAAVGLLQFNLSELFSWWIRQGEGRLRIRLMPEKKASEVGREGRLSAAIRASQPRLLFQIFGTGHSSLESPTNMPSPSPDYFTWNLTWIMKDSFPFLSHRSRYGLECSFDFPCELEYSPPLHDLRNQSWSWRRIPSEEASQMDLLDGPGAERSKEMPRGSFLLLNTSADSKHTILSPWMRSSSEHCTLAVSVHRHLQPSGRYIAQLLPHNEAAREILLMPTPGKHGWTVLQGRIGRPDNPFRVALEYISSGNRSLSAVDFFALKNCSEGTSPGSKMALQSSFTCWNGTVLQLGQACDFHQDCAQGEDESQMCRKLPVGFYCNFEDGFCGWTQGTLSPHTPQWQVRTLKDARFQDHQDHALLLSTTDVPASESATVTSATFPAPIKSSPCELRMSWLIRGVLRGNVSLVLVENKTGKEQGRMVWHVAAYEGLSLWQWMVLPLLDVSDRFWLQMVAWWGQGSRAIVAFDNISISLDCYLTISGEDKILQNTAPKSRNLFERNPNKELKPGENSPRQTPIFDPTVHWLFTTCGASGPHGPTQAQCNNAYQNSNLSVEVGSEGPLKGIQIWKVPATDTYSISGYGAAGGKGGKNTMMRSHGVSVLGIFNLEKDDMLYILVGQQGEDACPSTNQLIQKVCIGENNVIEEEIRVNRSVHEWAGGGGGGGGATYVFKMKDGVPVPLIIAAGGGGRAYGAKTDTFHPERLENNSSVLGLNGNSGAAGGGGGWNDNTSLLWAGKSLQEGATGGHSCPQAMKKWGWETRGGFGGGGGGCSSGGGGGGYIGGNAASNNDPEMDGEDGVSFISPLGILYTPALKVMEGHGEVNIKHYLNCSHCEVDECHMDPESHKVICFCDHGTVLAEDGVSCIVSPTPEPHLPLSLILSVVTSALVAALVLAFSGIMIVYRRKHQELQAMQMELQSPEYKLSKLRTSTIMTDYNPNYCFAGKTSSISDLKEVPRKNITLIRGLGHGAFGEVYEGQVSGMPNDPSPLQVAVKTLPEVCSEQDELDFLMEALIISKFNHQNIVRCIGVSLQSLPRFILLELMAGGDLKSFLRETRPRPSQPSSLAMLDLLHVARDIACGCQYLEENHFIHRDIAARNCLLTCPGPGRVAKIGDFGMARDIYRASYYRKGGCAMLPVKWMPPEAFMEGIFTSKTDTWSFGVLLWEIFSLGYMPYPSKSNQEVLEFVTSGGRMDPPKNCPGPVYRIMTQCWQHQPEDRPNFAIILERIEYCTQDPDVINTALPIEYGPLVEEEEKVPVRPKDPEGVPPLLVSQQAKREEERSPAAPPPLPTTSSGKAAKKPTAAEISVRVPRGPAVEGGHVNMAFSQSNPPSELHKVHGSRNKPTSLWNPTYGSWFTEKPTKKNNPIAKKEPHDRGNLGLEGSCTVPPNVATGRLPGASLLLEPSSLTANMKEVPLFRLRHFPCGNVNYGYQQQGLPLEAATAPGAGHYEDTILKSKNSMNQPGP

[2] = target: T1, ALK tyrosine kinase receptor; assay: Inhibition of ALK tyrosine phosphorylation in human Karpas-299 cells after 2 hrs in presence of mouse plasma; type: cell-based
[3] = Cmax in rat at 10 mg/kg, po; type: ADME, organism-based; design: dose 10 mg/kg, route oral; conditions: in vivo
Procedure, shortened: (§1)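 Rat oral dose escalation at 10, 30, 55 and 100 mg/kg. Gavage at 5 mL/kg in 40% HPβCD after an overnight fast. Serial tail-vein blood was drawn into heparinized tubes. Plasma was protein-precipitated with acetonitrile and assayed by LC-MS/MS. Cmax and AUC0–12 were derived noncompartmentally; n = 2 at 10 mg/kg.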

[4] = Cmax in rat at 30 mg/kg, po; type: ADME, organism-based; design: dose 30 mg/kg, route oral; conditions: in vivo; procedure, shortened: as §1
[5] = Cmax in rat at 55 mg/kg, po; type: ADME, organism-based; design: dose 55 mg/kg, route oral; conditions: in vivo; procedure, shortened: as §1
[6] = Cmax in rat at 100 mg/kg, po; type: ADME, organism-based; design: dose 100 mg/kg, route oral; conditions: in vivo; procedure, shortened: as §1
[7] = AUC (0 to 12 hrs) in rat 10 mg/kg, po; type: ADME, organism-based; design: time < 12 hr, dose 10 mg/kg, route oral; conditions: plasma; procedure, shortened: as §1
[8] = AUC (0 to 12 hrs) in rat 30 mg/kg, po; type: ADME, organism-based; design: time < 12 hr, dose 30 mg/kg, route oral; conditions: plasma; procedure, shortened: as §1
[9] = AUC (0 to 12 hrs) in rat 55 mg/kg, po; type: ADME, organism-based; design: time < 12 hr, dose 55 mg/kg, route oral; conditions: plasma; procedure, shortened: as §1
[10] = AUC (0 to 12 hrs) in rat 100 mg/kg, po; type: ADME, organism-based; design: time < 12 hr, dose 100 mg/kg, route oral; conditions: plasma; procedure, shortened: as §1
[11] = system: KARPAS-299; assay: Antitumor activity against human KARPAS299 cells expressing NPM-ALK xenografted in SCID mouse assessed as tumor stasis up to 100 mg/kg, po bid for 12 days; type: functional, organism-based; design: dose 100 mg/kg
[12] = system: Rattus norvegicus; assay: Ratio of Cmax at 10 mg/kg, po to Cmax at 100 mg/kg, po in rat; type: ADME, organism-based; conditions: in vivo
Procedure, shortened: (§2)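 Oral dose-escalation PK study in rats at 10, 30, 55 and 100 mg/kg. […] The ratio compares the 10 mg/kg value with the 100 mg/kg value.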

[13] = system: Rattus norvegicus; assay: Ratio of AUC (0 to 12 h) at 10 mg/kg, po to AUC (0 to 12 h) at 100 mg/kg, po in rat; type: ADME, organism-based; conditions: in vivo; procedure, shortened: as §2

Row | IC50 [1] [µM] | IC50 [2] [µM] | Cmax [3] [µg/mL] | Cmax [4] [µg/mL] | Cmax [5] [µg/mL] | Cmax [6] [µg/mL] | AUC(0-t) at 12 h [7] [µg·h/mL] | AUC(0-t) at 12 h [8] [µg·h/mL] | AUC(0-t) at 12 h [9] [µg·h/mL] | AUC(0-t) at 12 h [10] [µg·h/mL] | Ratio [12] | Ratio [13] | SMILES | Activity [11]
1 | 0.035 | 0.12 | – | – | – | – | – | – | – | – | – | – | COc1c(Nc2ncc(Cl)c(N[C@H]3[C@@H](C(N)=O)[C@@H]4C=C[C@H]3C4)n2)ccc2c1CC[C@H](N1CCOCC1)CC2 | –
2 | – | 0.045 | 0.925 | 1.36 | 1.45 | 1.55 | 6.03 | 11.8 | 13.8 | 14 | 2 | 2 | CCN1C(=O)CCCc2c1ccc(Nc1ncc(Cl)c(N[C@H]3[C@@H](C(N)=O)[C@@H]4C=C[C@H]3C4)n1)c2OC | Active
